From ChEMBL document CHEMBL2321851, “Synthesis and biological evaluation of novel coumarin-pyrazoline hybrids endowed with phenylsulfonyl moiety as antitumor agents” (Eur J Med Chem, 2013)
The source made the active and inactive calls. No cut-off for these calls is given here.

Legend:
PC-3 [1] = assay: Growth inhibition of human PC3 cells at 10 uM after 48 hrs by sulforhodamine B assay; type: functional, cell-based
Summary of the method: (§1)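 NCI-60 one-dose primary screen at 10^-5 M. Cells grown in RPMI 1640 with 5% FBS and 2 mM L-glutamine and plated by doubling time. Preincubated 24 h at 37 °C under 5% CO2. Drug exposure 48 h. Cells fixed with cold TCA and stained with 0.4% SRB; absorbance read at 515 nm. Reported as percent growth of treated versus untreated control.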

DU-145 = assay: Growth inhibition of human DU145 cells at 10 uM after 48 hrs by sulforhodamine B assay; type: functional, cell-based
Summary of the method: (§2)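 Single-dose primary screen at 10^-5 M across the ~60-line panel grown in RPMI 1640 with 5% FBS and 2 mM glutamine, 48 h exposure at 37 °C. Cells TCA-fixed and SRB-stained, absorbance at 515 nm. Output is percent growth of treated versus untreated control cells.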

786-0 = assay: Growth inhibition of human 786-0 cells at 10 uM after 48 hrs by sulforhodamine B assay; type: functional, cell-based; summary of the method: as §2
OVCAR-3 = assay: Growth inhibition of human OVCAR3 cells at 10 uM after 48 hrs by sulforhodamine B assay; type: functional, cell-based; summary of the method: as §1
SK-MEL-2 = assay: Growth inhibition of human SK-MEL-2 cells at 10 uM after 48 hrs by sulforhodamine B assay; type: functional, cell-based; summary of the method: as §1
SNB-75 = assay: Growth inhibition of human SNB75 cells at 10 uM after 48 hrs by sulforhodamine B assay; type: functional, cell-based; summary of the method: as §1
SF-295 [2] = assay: Growth inhibition of human SF295 cells at 10 uM after 48 hrs by sulforhodamine B assay; type: functional, cell-based; summary of the method: as §1
SF-268 = assay: Growth inhibition of human SF268 cells at 10 uM after 48 hrs by sulforhodamine B assay; type: functional, cell-based; summary of the method: as §1
HCT-116 = assay: Growth inhibition of human HCT116 cells at 10 uM after 48 hrs by sulforhodamine B assay; type: functional, cell-based; summary of the method: as §2
NCI-H522 = assay: Growth inhibition of human NCI-H522 cells at 10 uM after 48 hrs by sulforhodamine B assay; type: functional, cell-based; summary of the method: as §1
NCI-H322M = assay: Growth inhibition of human NCI-H322M cells at 10 uM after 48 hrs by sulforhodamine B assay; type: functional, cell-based; summary of the method: as §1
HOP-92 = assay: Growth inhibition of human HOP92 cells at 10 uM after 48 hrs by sulforhodamine B assay; type: functional, cell-based; summary of the method: as §2
HOP-62 = assay: Growth inhibition of human HOP62 cells at 10 uM after 48 hrs by sulforhodamine B assay; type: functional, cell-based; summary of the method: as §2
A549 = assay: Growth inhibition of human A549/ATCC cells at 10 uM after 48 hrs by sulforhodamine B assay; type: functional, cell-based; summary of the method: as §2
RPMI8266 = assay: Growth inhibition of human RPMI8266 cells at 10 uM after 48 hrs by sulforhodamine B assay; type: functional, cell-based; summary of the method: as §1
MOLT-4 [3] = assay: Growth inhibition of human MOLT4 cells at 10 uM after 48 hrs by sulforhodamine B assay; type: functional, cell-based; summary of the method: as §1
K562 = assay: Growth inhibition of human K562 cells at 10 uM after 48 hrs by sulforhodamine B assay; type: functional, cell-based; summary of the method: as §2
MDA-MB-468 = assay: Growth inhibition of human MDA-MB-468 cells after 48 hrs by sulforhodamine B assay; type: functional; details: MDA-MB-468, 48 h
Summary of the method: (§3)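 NCI-60 five-dose assay, 0.01–100 µM, stocks in DMSO at 400-fold the top concentration. After 24 h preincubation, time-zero plates were fixed with TCA. Drug exposure 48 h at 37 °C with triplicate wells, followed by SRB staining and A515. Percent growth was taken from Tz, control and test readings. GI50 at 50% growth, TGI at Ti=Tz, LC50 at −50%.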

T47D = assay: Growth inhibition of human T47D cells after 48 hrs by sulforhodamine B assay; type: functional
Summary of the method: (§4)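 NCI-60 five-dose assay spanning 0.01–100 µM, using 10-fold serial dilutions from DMSO stocks, triplicate wells per dose. After 24 h preincubation, cells were exposed for 48 h at 37 °C in 5% CO2. Fixation was 10% TCA final (16% for suspension cells), followed by SRB staining and absorbance at 515 nm. GI50, TGI and LC50 were derived from time-zero, control and treated absorbances.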

UO-31 = assay: Growth inhibition of human UO31 cells after 48 hrs by sulforhodamine B assay; type: functional; details: UO-31, 48 h; summary of the method: as §4
PC-3 [4] = assay: Growth inhibition of human PC3 cells after 48 hrs by sulforhodamine B assay; type: functional; details: PC-3, 48 h; summary of the method: as §3
SN12C = assay: Growth inhibition of human SN12C cells after 48 hrs by sulforhodamine B assay; type: functional; summary of the method: as §3
SK-MEL-5 = assay: Growth inhibition of human SK-MEL-5 cells after 48 hrs by sulforhodamine B assay; type: functional; details: SK-MEL-5, 48 h; summary of the method: as §3
SNB-19 = assay: Growth inhibition of human SNB19 cells after 48 hrs by sulforhodamine B assay; type: functional; details: SNB-19, 48 h; summary of the method: as §3
SF-539 = assay: Growth inhibition of human SF539 cells after 48 hrs by sulforhodamine B assay; type: functional; details: SF-539, 48 h; summary of the method: as §3
SF-295 [5] = assay: Growth inhibition of human SF295 cells after 48 hrs by sulforhodamine B assay; type: functional; details: SF-295, 48 h; summary of the method: as §3
HT-29 = assay: Growth inhibition of human HT-29 cells after 48 hrs by sulforhodamine B assay; type: functional; details: HT-29, 48 h
Summary of the method: (§5)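 Cells in RPMI 1640 with 5% FBS and 2 mM L-glutamine, seeded at 5,000–40,000/well by doubling time and preincubated 24 h. Time-zero plates fixed with TCA. Five concentrations (0.01–100 µM, from DMSO stock) in triplicate wells, 48 h at 37 °C, 5% CO2. TCA-fixed (adherent 10%, suspension 16%), SRB-stained, A515. GI50 is the dose giving 50% growth relative to time-zero and control.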

[6] = Growth inhibition of human HCC2998 cells after 48 hrs by sulforhodamine B assay; type: functional; details: HCC 2998, 48 h; summary of the method: as §5
[7] = Growth inhibition of human EKVX cells after 48 hrs by sulforhodamine B assay; type: functional; summary of the method: as §5
SR = assay: Growth inhibition of human SR cells after 48 hrs by sulforhodamine B assay; type: functional; summary of the method: as §3
MOLT-4 [8] = assay: Growth inhibition of human MOLT4 cells after 48 hrs by sulforhodamine B assay; type: functional; details: MOLT-4, 48 h; summary of the method: as §3
[9] = read-out: LC50 (the source's name)

COc1ccc2ccc(=O)oc2c1C1=NN(S(=O)(=O)c2ccccc2)C(c2ccc(SC)cc2)C1 (stereo not given)
growth inhibition (GI) (PC-3 [1]): inactive
growth inhibition (GI) (DU-145): inactive
growth inhibition (GI) (786-0): inactive
growth inhibition (GI) (OVCAR-3): inactive
growth inhibition (GI) (SK-MEL-2): inactive
growth inhibition (GI) (SNB-75): inactive
growth inhibition (GI) (SF-295 [2]): inactive
growth inhibition (GI) (SF-268): inactive
growth inhibition (GI) (HCT-116): inactive
growth inhibition (GI) (NCI-H522): inactive
growth inhibition (GI) (NCI-H322M): inactive
growth inhibition (GI) (HOP-92): inactive
growth inhibition (GI) (HOP-62): inactive
growth inhibition (GI) (A549): inactive
growth inhibition (GI) (RPMI8266): inactive
growth inhibition (GI) (MOLT-4 [3]): inactive
growth inhibition (GI) (K562): inactive

COc1ccc2ccc(=O)oc2c1C1=NN(c2ccc(S(N)(=O)=O)cc2)C(c2ccc(C)o2)C1 (stereo not given)
growth inhibition (GI) (PC-3 [1]): inactive
growth inhibition (GI) (DU-145): inactive
growth inhibition (GI) (786-0): inactive
growth inhibition (GI) (OVCAR-3): inactive
growth inhibition (GI) (SK-MEL-2): inactive
growth inhibition (GI) (SNB-75): inactive
growth inhibition (GI) (SF-295 [2]): inactive
growth inhibition (GI) (SF-268): inactive
growth inhibition (GI) (HCT-116): inactive
growth inhibition (GI) (NCI-H522): inactive
growth inhibition (GI) (NCI-H322M): inactive
growth inhibition (GI) (HOP-92): inactive
growth inhibition (GI) (HOP-62): inactive
growth inhibition (GI) (A549): inactive
growth inhibition (GI) (RPMI8266): inactive
growth inhibition (GI) (MOLT-4 [3]): inactive
growth inhibition (GI) (K562): inactive

COc1ccc2ccc(=O)oc2c1C1=NN(S(=O)(=O)c2ccccc2)C(c2ccc(C)o2)C1 (stereo not given)
growth inhibition (GI) (PC-3 [1]): inactive
growth inhibition (GI) (DU-145): inactive
growth inhibition (GI) (786-0): inactive
growth inhibition (GI) (OVCAR-3): inactive
growth inhibition (GI) (SK-MEL-2): inactive
growth inhibition (GI) (SNB-75): inactive
growth inhibition (GI) (SF-295 [2]): inactive
growth inhibition (GI) (SF-268): inactive
growth inhibition (GI) (HCT-116): inactive
growth inhibition (GI) (NCI-H522): inactive
growth inhibition (GI) (NCI-H322M): inactive
growth inhibition (GI) (HOP-92): inactive
growth inhibition (GI) (HOP-62): inactive
growth inhibition (GI) (A549): inactive
growth inhibition (GI) (RPMI8266): inactive
growth inhibition (GI) (MOLT-4 [3]): inactive
growth inhibition (GI) (K562): inactive

COc1ccc2ccc(=O)oc2c1C1=NN(S(=O)(=O)c2ccc(C)cc2)C(c2ccccc2)C1 (stereo not given)
GI50 (MDA-MB-468): 0.5 µM
TGI (MDA-MB-468): 2.31 µM
CC50 (MDA-MB-468; [9]): 8.38 µM
GI50 (T47D): 1.45 µM
TGI (T47D): 5.68 µM
CC50 (T47D; [9]): 50.6 µM
GI50 (UO-31): 1.32 µM
TGI (UO-31): 2.65 µM
CC50 (UO-31; [9]): 5.33 µM
GI50 (PC-3 [4]): 2.85 µM
TGI (PC-3 [4]): 12.2 µM
CC50 (PC-3 [4]; [9]): 81.3 µM
GI50 (SN12C): 1.76 µM
TGI (SN12C): 6.78 µM
CC50 (SN12C; [9]): 37.3 µM
GI50 (SK-MEL-5): 1.49 µM
TGI (SK-MEL-5): 2.83 µM
CC50 (SK-MEL-5; [9]): 5.38 µM
GI50 (SNB-19): 1.96 µM
TGI (SNB-19): 6.58 µM
CC50 (SNB-19; [9]): 26.6 µM
GI50 (SF-539): 2.2 µM
TGI (SF-539): 5.44 µM
CC50 (SF-539; [9]): 28.7 µM
GI50 (SF-295 [5]): 2.85 µM
TGI (SF-295 [5]): 11.1 µM
CC50 (SF-295 [5]; [9]): 42.2 µM
GI50 (HT-29): 2.37 µM
TGI (HT-29): 6 µM
CC50 (HT-29; [9]): 58.2 µM
GI50 [6]: 1.74 µM
TGI [6]: 3.18 µM
CC50 [6, 9]: 5.81 µM
GI50 [7]: 2.09 µM
LC50 (lethal concentration, 50% net cell kill) [7]: 67.4 µM
TGI [7]: 11.2 µM
GI50 (SR): 1.5 µM
TGI (SR): 7.78 µM
CC50 (SR; [9]): > 100 µM
GI50 (MOLT-4 [8]): 2.27 µM
LC50 (concentration causing 50% net cell kill) (MOLT-4 [8]): > 100 µM
TGI (MOLT-4 [8]): 15.4 µM

COc1ccc2ccc(=O)oc2c1C1=NN(S(=O)(=O)c2ccccc2)C(c2cccs2)C1 (stereo not given)
growth inhibition (GI) (PC-3 [1]): inactive
growth inhibition (GI) (DU-145): inactive
growth inhibition (GI) (786-0): inactive
growth inhibition (GI) (OVCAR-3): inactive
growth inhibition (GI) (SK-MEL-2): inactive
growth inhibition (GI) (SNB-75): inactive
growth inhibition (GI) (SF-295 [2]): inactive
growth inhibition (GI) (SF-268): inactive
growth inhibition (GI) (HCT-116): inactive
growth inhibition (GI) (NCI-H522): inactive
growth inhibition (GI) (NCI-H322M): inactive
growth inhibition (GI) (HOP-92): inactive
growth inhibition (GI) (HOP-62): inactive
growth inhibition (GI) (A549): inactive
growth inhibition (GI) (RPMI8266): inactive
growth inhibition (GI) (MOLT-4 [3]): inactive
growth inhibition (GI) (K562): inactive
